ChEMBL document CHEMBL3232820, “Improved total synthesis and biological evaluation of potent apratoxin S4 based anticancer agents with differential stability and further enhanced activity” (J Med Chem, 2014)
pIC50: −log10 of the molar value. Calls of active or inactive are those of the source. The rule behind the calls is not given here.

How the values were obtained:
[1] = Half life in phosphate buffer at 25 ug/ml at pH 4.88 by HPLC-MS analysis; format: physicochemical
Summary of the method: (§1)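 Compound (10 μL of 25 μg/mL) spiked into 100 μL of 100 mM phosphate buffer, pH 4.88 or pH 7.4, incubated 0.25 min to 24 h; ethyl acetate extraction with harmine internal standard; HPLC-MS (MRM); remaining amount from calibration curve.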

Liver [2] = experiment: Metabolic stability in CD1 mouse liver microsomes assessed as compound remaining at 1 uM after 3 mins by HPLC-MS analysis; format: ADME; conditions: 0.05 h
Summary of the method: (§2)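 Pooled female CD1 mouse liver microsomes, 0.5 mg/mL protein final, in 100 mM phosphate pH 7.4 at 37 °C; compound 1 μM final, with or without NADPH-regenerating system; 3 min to 2 h; quenched with ethyl acetate, harmine internal standard; HPLC-MS (MRM); % remaining versus t0 peak-area ratio; triplicate.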

Mus musculus [3] = experiment: Toxicity in nu/nu mouse xenografted with human HCT116 cells assessed as body weight loss at 0.1 to 0.25 mg/kg, ip for 16 days; format: organism-based, HCT-116; parameters: dose 0.1-0.25 mg/kg, route intraperitoneal; conditions: in vivo, 384 h
Liver [4] = experiment: Metabolic stability in CD1 mouse liver microsomes assessed as compound remaining at 1 uM after 5 mins by HPLC-MS analysis; format: ADME; summary of the method: as §2
HCT-116 [5] = experiment: Antitumor activity against human HCT116 cells xenografted in ip dosed nu/nu mouse assessed as tumor growth inhibition administered for 16 days; format: functional, organism-based
Summary of the method: (§3)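 Female nu/nu mice, 3–5 weeks old; 1×10^6 HCT116 cells in saline injected sc in left rear flank; daily ip 0.1 or 0.25 mg/kg (2 or 5 μg/mouse) or DMSO vehicle, 16 days; n = 7 treated, 6 vehicle; caliper volumes daily (W²×L×0.5); tumours starting above 100 mm³ excluded.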

Mus musculus [6] = experiment: Toxicity in nu/nu mouse xenografted with human HCT116 cells assessed as abnormal behavior at 0.1 to 0.25 mg/kg, ip for 16 days; format: organism-based, HCT-116; parameters: dose 0.1-0.25 mg/kg, route intraperitoneal; conditions: in vivo, 384 h
HCT-116 [7] = experiment: Antiproliferative activity against human HCT116 cells after 48 hrs by MTT assay; format: functional, cell-based; conditions: HCT-116, 48 h
HCT-116 [8] = experiment: Downregulation of VEGFR2 protein expression in human HCT116 cells xenografted in nu/nu mouse at 0.25 mg/kg, ip for 16 days by immunoblotting analysis; format: functional, organism-based; parameters: dose 0.25 mg/kg
Summary of the method: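 Xenograft tumours harvested at the end of the daily ip efficacy study in nu/nu mice bearing sc HCT116 tumours were analysed by immunoblotting with anti-VEGFR2 antibody.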

[9] = Half life in phosphate buffer at 25 ug/ml at pH 7.4 by HPLC-MS analysis; format: physicochemical; summary of the method: as §1
HCT-116 [10] = experiment: Metabolic stability in human HCT116 cells at 25 ug/ml up to 24 hrs by HPLC-MS analysis; format: ADME, cell-based; conditions: hct-116, 24 h
Summary of the method: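 HCT116 lysate diluted in 25 mM Tris-HCl pH 8.0 to 0.7 mg/mL protein, 100 μL; incubated with compound (10 μL of 25 μg/mL) 0.25 min to 24 h; ethyl acetate extraction with harmine; HPLC-MS (MRM); remaining amount from calibration curve.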

Liver [11] = experiment: Metabolic stability in CD1 mouse liver microsomes assessed as compound remaining at 1 uM after 5 mins by HPLC-MS analysis in presence of NADPH; format: ADME; summary of the method: as §2
Liver [12] = experiment: Metabolic stability in CD1 mouse liver microsomes assessed as compound remaining at 1 uM after 15 mins by HPLC-MS analysis in presence of NADPH; format: ADME; conditions: 0.25 h; summary of the method: as §2
Liver [13] = experiment: Metabolic stability in CD1 mouse liver microsomes assessed as compound remaining at 1 uM after 60 mins by HPLC-MS analysis in presence of NADPH; format: ADME; conditions: 1 h; summary of the method: as §2
Liver [14] = experiment: Metabolic stability in CD1 mouse liver microsomes assessed as compound remaining at 1 uM after 120 mins by HPLC-MS analysis in presence of NADPH; format: ADME; conditions: 2 h; summary of the method: as §2
Liver [15] = experiment: Metabolic stability in CD1 mouse liver microsomes assessed as compound remaining at 1 uM after 30 mins by HPLC-MS analysis in presence of NADPH; format: ADME; conditions: 0.5 h; summary of the method: as §2
Liver [16] = experiment: Metabolic stability in CD1 mouse liver microsomes assessed as compound remaining at 1 uM after 60 mins by HPLC-MS analysis; format: ADME; conditions: 1 h; summary of the method: as §2
Liver [17] = experiment: Metabolic stability in CD1 mouse liver microsomes assessed as compound remaining at 1 uM after 3 mins by HPLC-MS analysis in presence of NADPH; format: ADME; conditions: 0.05 h; summary of the method: as §2
HCT-116 [18] = experiment: Downregulation of human MET protein expression in HCT116 cells up to 10 uM after 24 hrs by Western blotting analysis; format: functional, cell-based
Summary of the method: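 HCT116 cells seeded 4×10^5/well, treated next day with a concentration series (solvent control 1% EtOH) for 24 h; whole-cell lysates, equal protein by BCA, 4–12% SDS-PAGE, PVDF transfer, anti-Met immunoblot with chemiluminescent detection.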

Plasma = experiment: Metabolic stability in mouse plasma at 25 ug/ml up to 24 hrs by HPLC-MS analysis; format: ADME, cell-free
Summary of the method: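 Compound (10 μL of 25 μg/mL) added to 100 μL mouse serum, incubated 0.25 min to 24 h; ethyl acetate plus harmine quench/extraction, dried, reconstituted in acetonitrile; HPLC-MS (MRM); remaining amount from calibration curve.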

Liver [19] = experiment: Metabolic stability in CD1 mouse liver microsomes assessed as compound remaining at 1 uM after 30 mins by HPLC-MS analysis; format: ADME; conditions: 0.5 h; summary of the method: as §2
[20] = molecular target: T1, Vascular endothelial growth factor A, long form (Homo sapiens, UniProt P15692); experiment: Inhibition of VEGF-A production in human HCT116 cells after 12 hrs by alphaLISA assay; format: cell-based, HCT-116
T1 sequence (P15692 whole entry): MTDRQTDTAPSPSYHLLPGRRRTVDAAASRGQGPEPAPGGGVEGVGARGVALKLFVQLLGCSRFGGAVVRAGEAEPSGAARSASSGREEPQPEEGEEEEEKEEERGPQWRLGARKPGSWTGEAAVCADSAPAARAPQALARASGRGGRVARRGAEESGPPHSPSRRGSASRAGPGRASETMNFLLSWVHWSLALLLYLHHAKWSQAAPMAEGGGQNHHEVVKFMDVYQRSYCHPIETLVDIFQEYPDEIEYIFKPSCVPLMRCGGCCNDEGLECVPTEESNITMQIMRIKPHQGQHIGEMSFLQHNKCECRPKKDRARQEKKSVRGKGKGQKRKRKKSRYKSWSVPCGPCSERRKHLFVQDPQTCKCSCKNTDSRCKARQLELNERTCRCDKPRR

Liver [21] = experiment: Metabolic stability in CD1 mouse liver microsomes assessed as compound remaining at 1 uM after 120 mins by HPLC-MS analysis; format: ADME; conditions: 2 h; summary of the method: as §2
[22] = Half life in CD1 mouse liver microsomes at 1 uM by HPLC-MS analysis in presence of NADPH; format: ADME
HCT-116 [23] = experiment: Antitumor activity against human HCT116 cells xenografted in nu/nu mouse assessed as tumor growth inhibition at 0.1 mg/kg, ip for 16 days relative to control; format: functional; conditions: HCT-116, ip, 384 h, route intraperitoneal, read-out: TGI; summary of the method: as §3
Liver [24] = experiment: Metabolic stability in CD1 mouse liver microsomes assessed as compound remaining at 1 uM after 15 mins by HPLC-MS analysis; format: ADME; conditions: 0.25 h; summary of the method: as §2

CC[C@H](C)[C@H]1C(=O)N2CCC[C@H]2C(=O)O[C@H](C(C)(C)C)C[C@@H](C)C[C@H](O)C(C)(C)C2=N[C@@H](CCC(=O)N[C@@H](Cc3ccc(OC)cc3)C(=O)N(C)[C@@H](C)C(=O)N1C)CS2
half-life at 25 ug/ml [1]: > 24 h | Stability (Liver [2]): 74.1% | Activity (Mus musculus [3]): Non-toxic | Stability (Liver [4]): 77.45% | TGI (HCT-116 [5]): Dose-dependent effect | Activity (Mus musculus [6]): Non-toxic | pIC50 (HCT-116 [7]): 8.70 | Activity (HCT-116 [8]): Active | half-life at 25 ug/ml [9]: > 24 h | Stability (HCT-116 [10]): Stable | Stability (Liver [11]): 17.3% | Stability (Liver [12]): 8.28% | Stability (Liver [13]): 3.55% | Stability (Liver [14]): 5.01% | Stability (Liver [15]): 4.83% | Stability (Liver [16]): 81.25% | Stability (Liver [17]): 37.2% | Activity (HCT-116 [18]): Active | Stability (Plasma): Stable | Stability (Liver [19]): 74.75% | pIC50 [20]: 9.33 | Stability (Liver [21]): 70.05% | half-life at 1 µM [22]: < 5 min | inhibition in vivo at 0.1 mg/kg (HCT-116 [23]): 50% | Stability (Liver [24]): 63.45%

CC[C@H](C)[C@H]1C(=O)N2CCC[C@H]2C(=O)O[C@H](C(C)(C)C)C[C@@H](C)C[C@H](O)CC2=N[C@@H](CCC(=O)N[C@@H](Cc3ccc(OC)cc3)C(=O)N(C)[C@@H](C)C(=O)N1C)CS2
half-life at 25 ug/ml [1]: > 24 h | Stability (Liver [2]): 66.6% | Stability (Liver [4]): 60.5% | pIC50 (HCT-116 [7]): 8.90 | half-life at 25 ug/ml [9]: > 24 h | Stability (HCT-116 [10]): Stable | Stability (Liver [11]): 18.7% | Stability (Liver [12]): 52.4% | Stability (Liver [13]): 5.41% | Stability (Liver [14]): 4.3% | Stability (Liver [15]): 6.1% | Stability (Liver [16]): 54.5% | Stability (Liver [17]): 54.95% | Activity (HCT-116 [18]): Active | Stability (Plasma): Stable | Stability (Liver [19]): 54.8% | pIC50 [20]: 9.52 | Stability (Liver [21]): 53.85% | half-life at 1 µM [22]: < 5 min | Stability (Liver [24]): 76.55%

CC[C@H](C)[C@H]1C(=O)N2CCC[C@H]2C(=O)O[C@H](C(C)(C)C)C[C@@H](C)C[C@H](O)[C@H](C)C2=N[C@@H](CCC(=O)N[C@@H](Cc3ccc(OC)cc3)C(=O)N(C)[C@@H](C)C(=O)N1C)CS2 [APRATOXIN S4]
half-life at 25 ug/ml [1]: > 24 h | Stability (Liver [2]): 87.05% | Stability (Liver [4]): 70.8% | pIC50 (HCT-116 [7]): 8.84 | half-life at 25 ug/ml [9]: > 24 h | Stability (HCT-116 [10]): Stable | Stability (Liver [11]): 32.2% | Stability (Liver [12]): 10.07% | Stability (Liver [13]): 10% | Stability (Liver [14]): 6.02% | Stability (Liver [15]): 9.58% | Stability (Liver [16]): 87.1% | Stability (Liver [17]): 39.55% | Activity (HCT-116 [18]): Active | Stability (Plasma): Stable | Stability (Liver [19]): 73.85% | pIC50 [20]: 9.49 | Stability (Liver [21]): 55.25% | half-life at 1 µM [22]: < 5 min | Stability (Liver [24]): 87.2%

CC[C@H](C)[C@H]1C(=O)N2CCC[C@H]2C(=O)O[C@H](C(C)(C)C)C[C@@H](C)C[C@H](O)[C@H](C)C2=N[C@H](CCC(=O)N[C@@H](Cc3ccc(OC)cc3)C(=O)N(C)[C@@H](C)C(=O)N1C)CS2
half-life at 25 ug/ml [1]: > 24 h | Stability (Liver [2]): 83.1% | Stability (Liver [4]): 71.4% | pIC50 (HCT-116 [7]): 9.16 | half-life at 25 ug/ml [9]: > 24 h | Stability (HCT-116 [10]): Stable | Stability (Liver [11]): 17.8% | Stability (Liver [12]): 3.55% | Stability (Liver [13]): 6.06% | Stability (Liver [14]): 5.63% | Stability (Liver [15]): 3.73% | Stability (Liver [16]): 48.45% | Stability (Liver [17]): 51.4% | Activity (HCT-116 [18]): Active | Stability (Plasma): Stable | Stability (Liver [19]): 56.05% | pIC50 [20]: 9.92 | Stability (Liver [21]): 56.25% | half-life at 1 µM [22]: < 5 min | Stability (Liver [24]): 45.25%
